Sampled rows, rich in hits. Any-hit rate of the full collection: about 5.5%.
STAT1 blocker: reduces IFN-gamma driven STAT1 reporter signal; NIH 3T3 STAT1-luciferase reporter, luminescence; inhibition, % at 5.5 µM; hit rate 0.35% among 200,000; AID 920;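 active = inhibition above a set limit, the mean inhibition across all tested compounds plus 3 SD, cut at about 34% in these data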;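 note: 0% = IFN-gamma with DMSO and 100% = IFN-gamma with 300 µM nifuroxazide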
KCC2 mod: modulators of human KCC2 chloride dependent transport; Q9H2X9; KCC2 cells, thallium flux FluoZin-2 fluorescence; B-score of Tl+ flux slope (higher = more flux/activation; lower = inhibition) at 10 µM; hit rate 2.2% among 190,000; AID 1456;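 active = thallium flux slope and its plate-corrected score both differing from the plate sample mean at a set confidence after two filtering rounds, in either direction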;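 note: slope of fluorescence scaled to starting intensity during 10 to 20 s after thallium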
STAT3 inh: inhibitors of IL-6 induced STAT3 signaling; U3A cells, IL-6 STAT3-luciferase reporter, luminescence; host cell line lacks STAT1; inhibition, % at 5.5 µM; hit rate 0.89% among 190,000;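 active = inhibition above the mean inhibition across all screened compounds plus 3 SD, cut at about 44% in these data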;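 note: 0% = DMSO only wells and 100% = 100 µM nifuroxazide control wells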
STAT3 activator: activators of IL-6 induced STAT3 signaling; hit rate 0.91% among 190,000; U3A cells, IL-6 STAT3-luciferase reporter, luminescence; 100% = signal with IL-6 EC80 alone; activation (% of control), % at 5.6 µM;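 active = activation above the screen-wide mean of compound activation plus 3 SD, cut at about 130% in these data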;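 note: 0% = background luminescence of wells with medium and substrate only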
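Material: human U3A cells carrying STAT3-luciferase construct. Measured by: reporter luminescence signal. Timing: compound 1 h, then IL-6 6 h at 37 °C.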
STAT1 activator: increases IFN-gamma driven STAT1 reporter signal; activation (% of control), % at 5.5 µM; hit rate 2.6% among 200,000; AID 932; NIH 3T3 STAT1-luciferase reporter, luminescence; 100% = IFN-gamma alone, no compound;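 active = activation above the screen-wide mean activation plus 3 SD, cut at about 130% in these data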;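 note: raw ratio to IFN-gamma control signal so 100% means no change and 0% no light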
HSV replic up: increases HSV replication in cells; HSV replication augmentation in cells, fold increase; maximum fold increase; hit rate 0.005% among 220,000; AID 1956; in the data active = maximum fold increase above about 1.5; inconclusive = no clear call, values can overlap the other calls; tested in PC3 cells
KCC2 sec1: KCC2 (human) modulation, secondary assay. shares compounds with KCC2 mod. HEK293-KCC2, thallium flux, FluoZin2 fluorescence; hits give high values. normalised thallium flux (F/F0 slope) at 10 µM. hit rate 15% among 3,700;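 active = thallium flux slope above the same plate's solvent-only control mean plus 3 SD; inconclusive = the two replicate wells disagree; inactive = no significant difference from solvent-only control wells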
KCC2 bumet counter: bumetanide-insensitive thallium flux in KCC2 cells with ouabain, counter-screen; normalized thallium flux at 10 µM; hit rate 49% among 3,700; shares compounds with KCC2 mod; HEK293-KCC2 + bumetanide/ouabain, thallium flux FluoZin2; hits give high values;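 active = thallium entry rate above the same plate's blocked-transporter control wells by more than 3 SD; inconclusive = the two repeat wells disagree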;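 note: raw slope of fluorescence over initial fluorescence between 10 and 20 s after thallium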
KCC2 sec2: KCC2 (human) modulation, second secondary assay; shares compounds with KCC2 mod; HEK293-KCC2, thallium flux FluoZin2 fluorescence; actives lie on both sides; F/F0 rise rate, 10–20 s post-thallium; normalized thallium flux at 10 µM; hit rate 23% among 3,700;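 active = thallium flux slope more than 3 SD above or below the plate's solvent-only control mean, mostly below; inconclusive = the two repeat wells disagreed; inactive = no significant shift from solvent-only controls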;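 note: raw slope with 0.1% DMSO as baseline and bumetanide as block control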
HEK counter1: counter-screen for KCC2 modulators: effect in parental HEK293 cells; shares compounds with KCC2 mod; thallium flux FluoZin2, ouabain; baseline-ratio fluorescence slope, 10–20 s after thallium; thallium flux rate (normalised fluorescence) at 10 µM; hit rate 46% among 3,700; AID 1716;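 active = thallium flux rate significantly above the same plate's solvent-only control wells, beyond their mean plus 3 SD; inconclusive = the two replicate wells gave conflicting results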
KCC2 ouabain: modulates human KCC2 on retest with ouabain; shares compounds with KCC2 mod; hit rate 48% among 3,700; HEK293-KCC2, thallium flux FluoZin2 fluorescence; bidirectional: low = inhibitor, high = activator; raw Tl+ flux slope (below DMSO = inhibition, above = activation) at 10 µM;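 active = thallium flux slope beyond 3 SD from same-plate DMSO control mean in most replicates, usually higher, sometimes lower; inconclusive = repeat tests gave conflicting results; inactive = no significant difference from controls in most replicates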;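 note: slope of initial-normalized fluorescence between seconds 10 and 20 after thallium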
HEK counter2: acts in parental HEK cells, second KCC2 counter-screen | HEK293 parental, thallium flux FluoZin-2 fluorescence slope | thallium flux slope at 10 µM | hit rate 33% among 3,700 | shares compounds with KCC2 mod;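 active = thallium flux slope above the same plate's solvent-control mean plus 3 SD in both duplicate wells; inconclusive = duplicate wells that disagreed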;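 note: run without ouabain in cells lacking the KCC2 cotransporter; slope of fluorescence scaled to its starting value between 10 and 20 s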
Numbers without * were called inactive; i = inactive; ? = inconclusive; . = no result shown.

SMILES	STAT1 blocker	KCC2 mod	STAT3 inh	STAT3 activator	STAT1 activator	HSV replic up	KCC2 sec1	KCC2 bumet counter	KCC2 sec2	HEK counter1	KCC2 ouabain	HEK counter2
CC(C)c1ccc(NC(=S)NNC(=O)c2cccs2)cc1	-50	25*	7	100	144*	i	?	0.038*	0.027	0.018*	?	?
CCN(CC)CCN1C(=O)C(=O)/C(=C(/O)c2ccc(OC)cc2)C1c1ccco1 (centres undefined)	-13	8.7*	4	100	112	.	0.0061	0.0057*	0.031	?	0.02	?
Cc1cc(/N=C/C=C2\N(C)c3ccccc3C2(C)C)n(CCC#N)n1	12	-3.6*	11	92	89	i	0.0078	0.0051	0.03	0.0056*	?	0.0096
Cc1cccc(NC(=S)N2CCC(N(C)CC3CCCO3)CC2)c1 (centres undefined)	-11	-0.041	2	101	109	i	.	.	.	.	.	.
COC(=O)c1ccccc1NC(=O)N[C@@H](C)C(=O)OC	1	.	-5	108	99	i	.	.	.	.	.	.
Cc1cccc(C)c1Nc1nnc(SCC(=O)c2ccc3c(c2)NC(=O)CO3)s1	2	-3.8*	-11	110	98	i	0.0073	0.0063	0.028	0.0069	0.019*	0.01
[O-][n+]1cccc2ncc3cscc3c21	11	0.54	22	84	90	i	.	.	.	.	.	.
O=C(Nc1ccccn1)c1ccc(COc2ccccc2Cl)o1	-3	-4*	-1	104	103	i	0.0069	0.0047	0.024*	0.0073	0.015*	0.01
CCc1nc(N2CCN(C(C)=O)CC2)c(C#N)c2c1COC(C)(C)C2	.	0.7	.	.	.	i	.	.	.	.	.	.
CCn1nc(C)c(/C=N/NC(=S)Nc2ccc(Cl)cc2Cl)c1C	2	4.5*	0	104	98	i	0.0082	0.01*	0.031	0.0084*	?	?
CCN(C(=O)CSc1nnc2c3ccccc3n(CC)c2n1)C1CCS(=O)(=O)C1 (centres undefined)	-1	-0.35	8	96	100	i	.	.	.	.	.	.
S=c1nccc(-c2ccc(Cl)cc2)[nH]1	.	19*	.	.	.	i	0.01*	0.019*	0.041*	0.024*	0.032*	0.027*
CCOC(=O)c1c(OCC)[nH]c2ccc(O)cc12	1	0.16	11	97	99	i	.	.	.	.	.	.
CCN(CCCn1c(=S)[nH]c2ncccc2c1=O)c1ccccc1	-2	78*	11	94	102	i	0.019*	0.14*	0.038	0.12*	0.12*	0.023*
S=C(Nc1ccccn1)Nc1ccccc1Cl	-30	5*	3	102	124	i	0.0079	0.014*	0.029	0.0082*	?	0.0093
COc1cccc(N2CCN(S(=O)(=O)c3ccc4nc(-c5ccccc5)[nH]c4c3)CC2)c1	4	9.1*	14	89	97	i	0.0087	0.0051	0.031	0.0078	0.019	0.01
CCOC(=O)c1c(NC(=O)c2cc(-c3ccc(O)cc3)on2)sc(C(C)=O)c1C	-7	-0.79	-3	102	106	.	.	.	.	.	.	.

Bioassay records as filed in PubChem.
